Data as given in ChEMBL document CHEMBL1926614, “Substituted thiazoles V. synthesis and antitumor activity of novel thiazolo[2,3-b]quinazoline and pyrido[4,3-d]thiazolo[3,2-a]pyrimidine analogues” (2012).
Calls of active or inactive are those of the source. The calls are words filed in the database; no cut-off is given here.

Columns and labels:
Format in all cases: functional
[1] = Cytotoxicity against human CNS cancer cells after 48 hrs by coulter counting; details: Cancer cell lines
Summary of the method: (§1)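 NCI 60-cell-line panel covering nine tumour subpanels, tested over a 5-log dose range. Compounds were dissolved in DMSO and diluted in phosphate-buffered saline to a final DMSO below 1%. Wells held 6 × 10⁴ cells/ml and were run in duplicate. Controls contained PBS and DMSO at matching dilutions. Incubation was at 37 °C in humidified 5% CO₂. GI₅₀, TGI and LC₅₀ were reported.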

[2] = Cytotoxicity against human ovarian cancer cells after 48 hrs by coulter counting; details: Cancer cell lines; for CC50: read-out: LC50 (the source's name); summary of the method: as §1
[3] = Cytotoxicity against human prostate cancer cells after 48 hrs by coulter counting; details: Cancer cell lines; summary of the method: as §1
[4] = Cytotoxicity against human breast cancer cells after 48 hrs by coulter counting; details: Cancer cell lines; for CC50: read-out: LC50 (the source's name); summary of the method: as §1
[5] = tested on: NSCLC; assay: Cytotoxicity against human NSCLC cells after 48 hrs by coulter counting; details: for CC50: read-out: LC50 (the source's name); summary of the method: as §1
[6] = tested on: HCT-15; assay: Growth inhibition of human HCT15 cells at 10 uM after 48 hrs by coulter counting
Summary of the method: (§2)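 Single-dose primary screen across the full NCI 60-cell-line panel. Stocks were made in DMSO and diluted in PBS to a final DMSO below 1%. Cultures at 6 × 10⁴ cells/ml were run in duplicate wells alongside PBS/DMSO vehicle controls at 37 °C in humidified 5% CO₂. Data were expressed as percent growth of treated cells.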

[7] = tested on: UACC-62; assay: Growth inhibition of human UACC62 cells at 10 uM after 48 hrs by coulter counting
Summary of the method: (§3)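 Single-dose screen in the NCI 60 human tumor cell line panel (nine subpanels). Compounds dissolved in DMSO and diluted in phosphate buffered saline, keeping final DMSO below 1%. Added in duplicate wells to cells at 6 × 10⁴ cells/ml. Controls held PBS and DMSO at matching dilutions. Incubated at 37 °C, humidified, 5% CO₂. Reported as percent growth of treated cells.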

[8] = tested on: HL-60(TB); assay: Growth inhibition of human HL-60(TB) cells at 10 uM after 48 hrs by coulter counting; details: HL-60, 48 h, read-out: GI
Summary of the method: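 Test compound was dissolved in DMSO and diluted in phosphate-buffered saline to a final DMSO level below 1%. Dilutions were plated in duplicate with cell culture at 6 × 10⁴ cells/ml. Vehicle controls held PBS and DMSO at matching dilutions. Incubation was at 37 °C, humidified, under 5% CO₂. Data were reported as percent growth of treated cells.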

[9] = tested on: K562; assay: Growth inhibition of human K562 cells at 10 uM after 48 hrs by coulter counting; details: K562, 48 h, read-out: GI; summary of the method: as §2
[10] = tested on: MOLT-4; assay: Growth inhibition of human MOLT4 cells at 10 uM after 48 hrs by coulter counting; summary of the method: as §2
[11] = tested on: RPMI-8226; assay: Growth inhibition of human RPMI8226 cells at 10 uM after 48 hrs by coulter counting; summary of the method: as §2
[12] = tested on: HOP-62; assay: Growth inhibition of human HOP62 cells at 10 uM after 48 hrs by coulter counting; summary of the method: as §2
[13] = tested on: NCI-H23; assay: Growth inhibition of human NCI-H23 cells at 10 uM after 48 hrs by coulter counting; details: NCI-H23, 48 h, read-out: GI; summary of the method: as §2
[14] = tested on: NCI-H460; assay: Growth inhibition of human NCI-H460 cells at 10 uM after 48 hrs by coulter counting; summary of the method: as §2
[15] = tested on: NCI-H522; assay: Growth inhibition of human NCI-H522 cells at 10 uM after 48 hrs by coulter counting; details: NCI-H522, 48 h, read-out: GI; summary of the method: as §2
[16] = tested on: HCT-116; assay: Growth inhibition of human HCT116 cells at 10 uM after 48 hrs by coulter counting; summary of the method: as §2
[17] = tested on: KM12; assay: Growth inhibition of human KM12 cells at 10 uM after 48 hrs by coulter counting; summary of the method: as §2
[18] = tested on: SF-268; assay: Growth inhibition of human SF268 cells at 10 uM after 48 hrs by coulter counting; details: SF-268, 48 h, read-out: GI; summary of the method: as §2
[19] = tested on: SF-295; assay: Growth inhibition of human SF295 cells at 10 uM after 48 hrs by coulter counting; details: SF-295, 48 h, read-out: GI; summary of the method: as §2
[20] = tested on: SNB-19; assay: Growth inhibition of human SNB19 cells at 10 uM after 48 hrs by coulter counting; details: SNB-19, 48 h, read-out: GI; summary of the method: as §2
[21] = tested on: SNB-75; assay: Growth inhibition of human SNB75 cells at 10 uM after 48 hrs by coulter counting; details: SNB-75, 48 h, read-out: GI; summary of the method: as §2
[22] = tested on: U-251; assay: Growth inhibition of human U251 cells at 10 uM after 48 hrs by coulter counting; details: U-251, 48 h, read-out: GI; summary of the method: as §3
[23] = tested on: M14; assay: Growth inhibition of human M14 cells at 10 uM after 48 hrs by coulter counting; summary of the method: as §2
[24] = tested on: SK-MEL-5; assay: Growth inhibition of human SK-MEL-5 cells at 10 uM after 48 hrs by coulter counting; details: SK-MEL-5, 48 h, read-out: GI; summary of the method: as §2
[25] = tested on: NCI/ADR-RES; assay: Growth inhibition of human NCI/ADR-RES cells at 10 uM after 48 hrs by coulter counting; summary of the method: as §2
[26] = tested on: A498; assay: Growth inhibition of human A498 cells at 10 uM after 48 hrs by coulter counting; details: A498, 48 h, read-out: GI; summary of the method: as §2
[27] = tested on: CAKI-1; assay: Growth inhibition of human Caki1 cells at 10 uM after 48 hrs by coulter counting; summary of the method: as §2
[28] = tested on: UO-31; assay: Growth inhibition of human UO31 cells at 10 uM after 48 hrs by coulter counting; summary of the method: as §3
[29] = tested on: MCF7; assay: Growth inhibition of human MCF7 cells at 10 uM after 48 hrs by coulter counting; details: MCF7, 48 h, read-out: GI; summary of the method: as §2
[30] = tested on: BT-549; assay: Growth inhibition of human BT549 cells at 10 uM after 48 hrs by coulter counting; details: BT-549, 48 h, read-out: GI; summary of the method: as §2
[31] = tested on: T47D; assay: Growth inhibition of human T47D cells at 10 uM after 48 hrs by coulter counting; details: read-out: GI; summary of the method: as §3
[32] = tested on: OVCAR-3; assay: Growth inhibition of human OVCAR3 cells at 10 uM after 48 hrs by coulter counting; summary of the method: as §2
[33] = tested on: 786-0; assay: Growth inhibition of human 786-0 cells at 10 uM after 48 hrs by coulter counting; details: 786-0, 48 h, read-out: GI; summary of the method: as §2
[34] = tested on: SN12C; assay: Growth inhibition of human SN12C cells at 10 uM after 48 hrs by coulter counting; details: read-out: GI; summary of the method: as §2
[35] = Cytotoxicity against human leukemia cells after 48 hrs by coulter counting; details: Leukemia cell; for CC50: read-out: LC50 (the source's name); summary of the method: as §1
[36] = Cytotoxicity against human colon cancer cells after 48 hrs by coulter counting; details: Cancer cell lines; summary of the method: as §1

## CCN1CC2=C(N=C3SC=CN3C2c2ccc(OC)c(OC)c2)/C(=C/c2ccc(OC)c(OC)c2)C1 (stereo not given)
[1]
  GI50: 3.3 µM
  LC50: 82.8 µM
  TGI: 26.7 µM
[2]
  GI50: 3.2 µM
  TGI: 48.9 µM
  CC50: 90.5 µM
[3]
  GI50: 3.4 µM
  LC50 (concentration killing 50% of cells): 68.4 µM
  TGI: 29.8 µM
[4]
  GI50: 19.3 µM
  TGI: 43.9 µM
  CC50: 74.7 µM
[5]
  GI50: 3.2 µM
  TGI: 40.1 µM
  CC50: 76.5 µM
[6]; HCT-15, 48 h, read-out: GI
  inhibition of growth at 10 µM: 75.8%
[7]; UACC-62, 48 h, read-out: GI
  inhibition of growth at 10 µM: 62.4%
[8]
  inhibition of growth at 10 µM: 48.3%
[9]
  inhibition of growth at 10 µM: 95.2%
[10]; MOLT-4, 48 h, read-out: GI
  inhibition of growth at 10 µM: 67.9%
[11]
  growth inhibition (GI): Active
[12]; HOP-62, 48 h, read-out: GI
  inhibition of growth at 10 µM: 84.7%
[13]
  inhibition of growth at 10 µM: 43.9%
[14]
  growth inhibition (GI): Active
[15]
  inhibition of growth at 10 µM: 46.1%
[16]
  growth inhibition (GI): Active
[17]
  growth inhibition (GI): Active
[18]
  inhibition of growth at 10 µM: 76%
[19]
  inhibition of growth at 10 µM: 82.2%
[20]
  inhibition of growth at 10 µM: 52.9%
[21]
  inhibition of growth at 10 µM: 71.4%
[22]
  inhibition of growth at 10 µM: 90%
[23]; M14, 48 h, read-out: GI
  inhibition of growth at 10 µM: 94.3%
[24]
  inhibition of growth at 10 µM: 60.9%
[25]; read-out: GI
  inhibition of growth at 10 µM: 91.2%
[26]
  inhibition of growth at 10 µM: 18.4%
[27]
  growth inhibition (GI): Active
[28]; UO-31, 48 h, read-out: GI
  inhibition of growth at 10 µM: 40.7%
[29]
  inhibition of growth at 10 µM: 80.5%
[30]
  inhibition of growth at 10 µM: > 10%
[31]
  inhibition of growth at 10 µM: > 10%
[32]
  growth inhibition (GI): Active
[33]
  inhibition of growth at 10 µM: > 10%
[34]
  inhibition of growth at 10 µM: 83.1%
[35]
  GI50: 2.6 µM
  TGI: 30.7 µM
  CC50: > 100 µM
[36]
  GI50: 2 µM
  LC50 (concentration giving 50% net cell kill): 29.3 µM
  TGI: 4.3 µM

## CCN1CC2=C(N=C3SC=C(C)N3C2c2ccc(OC)c(OC)c2)/C(=C/c2ccc(OC)c(OC)c2)C1 (stereo not given)
[1]
  GI50: 5.7 µM
  LC50: > 100 µM
  TGI: 40.1 µM
[2]
  GI50: 3.8 µM
  TGI: 49.7 µM
  CC50: > 100 µM
[3]
  GI50: 2.8 µM
  LC50 (concentration killing 50% of cells): 79.2 µM
  TGI: 53.4 µM
[4]
  GI50: 5.7 µM
  TGI: 49.5 µM
  CC50: 68.2 µM
[5]
  GI50: 3 µM
  TGI: 44.2 µM
  CC50: 86.5 µM
[6]
  growth inhibition (GI): Active
[7]
  growth inhibition (GI): Active
[8]
  inhibition of growth at 10 µM: 72.1%
[9]
  inhibition of growth at 10 µM: 96.4%
[10]
  growth inhibition (GI): Active
[11]
  growth inhibition (GI): Active
[12]
  growth inhibition (GI): Active
[13]
  inhibition of growth at 10 µM: 67.6%
[14]
  growth inhibition (GI): Active
[15]
  inhibition of growth at 10 µM: 61.7%
[16]
  growth inhibition (GI): Active
[17]
  growth inhibition (GI): Active
[18]
  inhibition of growth at 10 µM: 89.4%
[19]
  inhibition of growth at 10 µM: 69.2%
[20]
  inhibition of growth at 10 µM: 61%
[21]
  inhibition of growth at 10 µM: 68.1%
[22]
  inhibition of growth at 10 µM: 97.9%
[23]
  growth inhibition (GI): Active
[24]
  inhibition of growth at 10 µM: 87.2%
[25]
  growth inhibition (GI): Active
[26]
  inhibition of growth at 10 µM: 53.8%
[27]
  growth inhibition (GI): Active
[28]
  growth inhibition (GI): Active
[29]
  inhibition of growth at 10 µM: 84.5%
[30]
  inhibition of growth at 10 µM: 57%
[31]
  inhibition of growth at 10 µM: 26.2%
[32]
  growth inhibition (GI): Active
[33]
  inhibition of growth at 10 µM: 69.9%
[34]
  inhibition of growth at 10 µM: 93.7%
[35]
  GI50: 4 µM
  TGI: 81.9 µM
  CC50: > 100 µM
[36]
  GI50: 2.1 µM
  LC50 (concentration giving 50% net cell kill): 35.3 µM
  TGI: 5.6 µM
